From PubChem
NF-kB expr up: compounds increasing NF-kB expression in human neuronal cells; fold change at 12.5 µM; 190,000 tested, 1.6% active; NF-kB reporter expression; active compounds read high; in the data active means fold change above about 3.3
STAT3 act-1: activators of IL-6 induced STAT3 signaling. activation (% of control), % at 5.6 µM. AID 871. 190,000 tested, 0.91% active. U3A cells, IL-6 STAT3-luciferase reporter, luminescence; 100% = signal with IL-6 EC80 alone;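 active means activation above the screen-wide mean of compound activation plus 3 SD, cut at about 130% in these data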;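 further: 0% = background luminescence of wells with medium and substrate only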
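Material: STAT1-lacking human U3A cells, STAT3 luciferase reporter | Benchmarks: IL-6-only wells as 100% reference | Probe or stimulus: IL-6 (33 ng/mL) | Timing: Compound 1 h, then IL-6 6 h at 37 °C | Detection: Luminescence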
STAT3 inh: reduces IL-6 driven STAT3 reporter signal; U3A cells, IL-6 STAT3-luciferase reporter, luminescence; host cell line lacks STAT1; inhibition, % at 5.5 µM; 190,000 tested, 0.89% active;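 active means inhibition above the mean inhibition across all screened compounds plus 3 SD, cut at about 44% in these data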;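 further: 0% = DMSO only wells and 100% = 100 µM nifuroxazide control wells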
APP 5'UTR act: APP 5'UTR luciferase reporter activation; SH-SY5Y APP 5'UTR luciferase reporter, luminescence; zero percent = DMSO vehicle wells; activation, % at 2 µM; 190,000 tested, 1% active; AID 1276;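 active means activation above a set limit, based on mean plus 3 SD of controls, cut at about 140% in these data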
STAT1 act-1: activators of IFN-gamma induced STAT1 signaling; NIH 3T3 STAT1-luciferase reporter, luminescence; 100% = IFN-gamma alone, no compound; activation (% of control), % at 5.5 µM; 200,000 tested, 2.6% active; AID 932;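 active means activation above the screen-wide mean activation plus 3 SD, cut at about 130% in these data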;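 further: raw ratio to IFN-gamma control signal so 100% means no change and 0% no light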
STAT1 blocker: STAT1 signaling inhibition | 200,000 tested, 0.35% active | NIH 3T3 STAT1-luciferase reporter, IFN-gamma, luminescence | AID 920 | inhibition, % at 5.5 µM;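 active means inhibition above a set limit, the mean inhibition across all tested compounds plus 3 SD, cut at about 34% in these data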;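 further: 0% = IFN-gamma with DMSO and 100% = IFN-gamma with 300 µM nifuroxazide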
STAT3 act-2: confirmation of STAT3 signaling activators. 1,200 tested, 64% active. U3A STAT3-luciferase reporter, IL-6 potentiation, luminescence; U3A cells lack STAT1; 100 means same as IL-6 alone. AID 1267. shares compounds with STAT3 act-1. potentiation (% of control), % at 5.7 µM;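 active means percent activation of the STAT3 luciferase reporter above a set limit taken from the earlier primary screen, cut at about 130% in these data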;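 further: 0% = background signal of medium plus substrate and 100% = median of IL-6 with DMSO wells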
NFkB act STAT3ct: NF-kappaB activation in STAT3 activator counter-screen. human cells, NF-kappaB reporter activation. shares compounds with STAT3 act-1. 1,200 tested, 11% active. activation (% of control), % at 5.7 µM; in the data active means activation above about 120%;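 further: reporter induced by TNF-alpha stimulation; 100% = median of stimulated DMSO wells and 0% = no signal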
STAT1 act-2: counter-screen for STAT3 activators: STAT1 activation. shares compounds with STAT3 act-1. NIH 3T3 STAT1-luciferase reporter, IFN-gamma, luminescence. 1,200 tested, 13% active. activation (% of control), % at 5.7 µM. AID 1318;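 active means activation above the solvent-only control well mean plus 3 SD, set per screening run, cut at about 120% in these data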;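 further: 100% = IFN-gamma with DMSO median signal so 100% means no change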
An asterisk follows results filed as active; i = inactive; nt = not tested or not shown. An excerpt weighted towards active compounds, which were near 4.9% of everything screened.

SMILES	NF-kB expr up	STAT3 act-1	STAT3 inh	APP 5'UTR act	STAT1 act-1	STAT1 blocker	STAT3 act-2	NFkB act STAT3ct	STAT1 act-2
Cc1sc2ncn(CC(=O)Nc3ccccc3F)c(=O)c2c1-c1ccccc1	0.99	102	2	14	87	14	nt	nt	nt
CC(C)CC(=O)NC(=S)Nc1nc(-c2ccccc2)cs1	1	144*	-51	-1	106	-7	140*	107	104
CCOc1ccc(C(=O)NCC(=O)N2CCC(C)CC2)cc1OCC	0.98	100	2	-3	99	0	nt	nt	nt
NS(=O)(=O)c1ccc(CCNc2nc3c(-c4cccc(F)c4)nnn3c3ccccc23)cc1	0.56	137*	-40	-11	97	4	144*	98	110
N#Cc1cn(CC(=O)O)c2ccccc12	1.2	140*	-41	3	89	12	140*	102	92
COc1ccc(C(C[N+](=O)[O-])c2c(C)[nH]c3ccccc23)cc1OC (centres undefined)	1.1	138*	-48	0	86	15	111	102	95
Oc1ccc(Cl)cc1-c1cc(-c2ccccc2)n[nH]1	1.8	148*	-52	36	111	-12	142*	114	125*
CC(C)=C1C2C=CC1C(C(=O)Nc1cccc(C)c1)C2C(=O)O (centres undefined)	0.78	160*	-65	-2	96	4	145*	100	97
CC(/C=C1\SC(=S)N(CCCC(=O)Nc2ccc(C(=O)O)cc2)C1=O)=C\c1ccccc1	1.8	99	5	15	102	-3	nt	nt	nt
O=C(N/N=C/c1cn(-c2ccccc2)nc1-c1cc2ccccc2o1)c1cccnc1	1.3	159*	-65	148*	123	-26	179*	138*	204*
COc1ccc(C(=O)COc2ccc(F)cc2)c(O)c1	nt	nt	nt	40	nt	nt	nt	nt	nt
CCNc1nc2nonc2nc1NCC	0.96	99	3	7	94	7	nt	nt	nt
CCC(=O)Nc1cccc2cccnc12	1.1	93	9	9	98	2	nt	nt	nt
Cc1cccc(C2c3[nH]c4ccccc4c3CCN2Cc2cccn2-c2ncccn2)c1 (centres undefined)	1.1	149*	-54	16	95	4	156*	106	98
Clc1ccc(-c2csc(N/N=C\c3cccnc3)n2)cc1	1.2	90	12	22	106	-6	nt	nt	nt
CC(=O)/C(N=Nc1cc(C)ccc1O)=C(\C)O	1.2	149*	-53	3	89	10	150*	107	97
CCc1cc2c3c(c1)C1(C(=O)N3C(C)(C)C=C2C)C(C#N)=C(N)Oc2[nH]c(=O)[nH]c(=O)c21 (centres undefined)	2.6	104	-4	-9	100	-2	nt	nt	nt
O=P1(O)C=C(c2ccccc2)OC(c2ccccc2)=C1	1.6	136*	-35	63	106	-7	145*	118	127*
CCN(CCn1cccn1)C(=O)CCc1nnc(-c2ccc3c(c2)OCO3)o1	1.4	104	7	6	117	-20	nt	nt	nt
Cc1cc(C)n(-c2nc(C)nc3c2cnn3-c2ccccc2)n1	1.2	155*	-60	9	106	-6	151*	108	99
COc1ccccc1CN1CCNC(=O)C1CC(=O)NCCc1cnccn1 (centres undefined)	nt	98	7	-3	107	-9	nt	nt	nt
O=C(Cn1ncc(Cl)c(Cl)c1=O)N1CCN(S(=O)(=O)c2ccc3ccccc3c2)CC1	0.14	98	-2	-94	94	7	nt	nt	nt
Cc1cc(C)cc(NC(=O)CCn2cnc3cc(C)c(C)cc32)c1	1.1	96	7	0	93	6	nt	nt	nt
O=C(O)c1cnn2c(-c3ccc(F)cc3)ccnc12	0.94	103	0	5	107	-10	nt	nt	nt
Nc1ccc(C(=O)Nc2nccs2)cc1	2.2	97	6	26	127	-31	nt	nt	nt
SMILES	NF-kB expr up	STAT3 act-1	STAT3 inh	APP 5'UTR act	STAT1 act-1	STAT1 blocker	STAT3 act-2	NFkB act STAT3ct	STAT1 act-2
CC1CN(Cc2ccc(Cl)cc2Cl)CC(C)O1 (centres undefined)	1.2	142*	-49	5	112	-14	129	118	125*
O=C(N/N=C\c1cccs1)c1ccccc1-n1cccc1	0.92	138*	-44	8	97	2	148*	105	96
CCOc1ccc(/C=C/C(=O)Nc2ccc(OC)cc2[N+](=O)[O-])cc1	0.88	83	22	8	98	2	nt	nt	nt
C/C(N)=C(/C#N)C(=O)CSc1nnnn1-c1ccc(C)cc1	1.6	115	-12	5	97	4	nt	nt	nt
Cc1ccc(C(=O)CC(=O)COc2ccc(Cl)cc2)cc1	0.83	109	-12	18	106	-7	nt	nt	nt
COc1cc(NC(=O)c2noc3c2CCC3)c(OC)cc1Cl	0.95	146*	-50	-3	94	8	157*	101	102
COc1ccccc1C(=O)Nc1cc2ccccc2oc1=O	2.3	184*	-87	16	121	-22	192*	135*	166*
CCc1nnc(NC(=O)c2sc3nc4c(cc3c2N)CCCCCC4)s1	2	105	-4	12	128	-32	nt	nt	nt
COc1cccc2sc(Nc3nnc(-c4ccc(F)cc4)o3)nc12	0.99	159*	-60	10	104	-4	148*	111	109
O=C(OCc1nc2ccccc2s1)C1CCN(S(=O)(=O)c2cccs2)CC1	0.95	144*	-46	29	125	-27	140*	123*	131*
CCc1ccc(N(C(=O)c2csnn2)C(C(=O)NC(C)(C)C)c2ccccn2)cc1 (centres undefined)	1.7	139*	-37	5	120	-21	135*	116	120
CS(=O)(=O)N(CC(=O)Nc1ccc2c(c1)OCO2)c1ccccc1	1.2	108	-3	-6	98	1	nt	nt	nt
COC(=O)c1cc2ccsc2n1CC(=O)Nc1cc(Cl)ccc1OC	0.97	152*	-51	-11	94	7	147*	93	95
CCOc1ccccc1C(=O)OCC(=O)Nc1ccc(OC(F)F)cc1	1.2	96	5	2	97	3	nt	nt	nt
Clc1ccc(C2Nc3ccccc3-n3cccc32)cc1 (centres undefined)	0.98	166*	-73	5	96	5	160*	113	114
COc1cc(/C=C2\SC(N)=NC2=O)ccc1OCC(=O)Nc1ccc(C)cc1	1.4	643*	i	12	78	24	435*	130*	85
